Laboratory results from ChEMBL document CHEMBL3351269, “Phenylimidazoles as potent and selective inhibitors of coagulation factor XIa with in vivo antithrombotic activity” (J Med Chem, 2014).

Tests used:
[1] = target: Coagulation factor XI (Homo sapiens, UniProt P03951); assay: Inhibition of human coagulation factor 11a using p-nitroaniline as substrate assessed as substrate hydrolysis by spectrophotometrically
Summary of the method: (§1)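 Purified human enzymes; reaction started by adding enzyme to substrate with or without inhibitor, excess substrate and inhibitor over enzyme, 1% DMSO, room temperature, 10–120 min. pNA read at 405 nm. FXIa, FXIIa and chymotrypsin in HEPES pH 7.4 with NaCl, KCl and PEG; FXa and kallikrein in phosphate pH 7.5; FVIIa in HEPES with CaCl2. IC50 from duplicates over 8–11 concentrations, converted to Ki assuming competitive inhibition.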

[2] = Anticoagulant activity in healthy human plasma assessed as concentration required to 2 fold prolong clotting time by aPTT assay; type: functional
Summary of the method: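 Citrated human plasma from healthy volunteers (one-tenth volume 0.11 M buffered citrate; spun 2000g, 10 min, kept on ice). Inhibitor from 10 mM DMSO stock, diluted in plasma, up to seven concentrations. aPTT with Alexin: plasma warmed 1 min at 37 °C, reagent added, CaCl2 2 min later. Duplicates, as ratio to baseline. EC2x by linear interpolation, as total plasma concentration.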

[3] = target: Plasma kallikrein (Homo sapiens, UniProt P03952); assay: Inhibition of human plasma kallikrein using H-D-Pro-Phe-Arg-pNA as substrate; summary of the method: as §1
Chain of Plasma kallikrein (P03952 20-390 limits assumed): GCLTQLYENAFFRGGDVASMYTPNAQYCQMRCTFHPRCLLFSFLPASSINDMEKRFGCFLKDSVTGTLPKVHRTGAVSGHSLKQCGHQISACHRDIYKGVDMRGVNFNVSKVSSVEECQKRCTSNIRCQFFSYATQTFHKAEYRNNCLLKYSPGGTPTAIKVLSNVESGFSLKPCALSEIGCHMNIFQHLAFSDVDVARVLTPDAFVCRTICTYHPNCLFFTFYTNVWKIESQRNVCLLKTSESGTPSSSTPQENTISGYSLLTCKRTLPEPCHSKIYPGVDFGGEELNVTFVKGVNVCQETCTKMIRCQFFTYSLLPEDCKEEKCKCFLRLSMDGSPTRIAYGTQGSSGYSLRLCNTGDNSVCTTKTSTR
Chain of Plasma kallikrein (P03952 391-638 limits assumed): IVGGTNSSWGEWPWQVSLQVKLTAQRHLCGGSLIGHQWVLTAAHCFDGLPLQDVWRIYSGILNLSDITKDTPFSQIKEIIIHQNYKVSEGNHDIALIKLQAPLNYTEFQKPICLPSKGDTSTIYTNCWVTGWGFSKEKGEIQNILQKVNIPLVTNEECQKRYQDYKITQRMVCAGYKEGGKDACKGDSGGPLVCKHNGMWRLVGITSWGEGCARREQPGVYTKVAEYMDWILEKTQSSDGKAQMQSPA

[4] = target: Coagulation factor X (Homo sapiens, UniProt P00742); assay: Inhibition of human coagulation factor 10a using N-benzoyl-Ile-Glu-(OH, OMe)-Gly-Arg-pNA as substrate by spectrophotometric analysis; summary of the method: as §1
Chain of Coagulation factor X (P00742 41-179 limits assumed): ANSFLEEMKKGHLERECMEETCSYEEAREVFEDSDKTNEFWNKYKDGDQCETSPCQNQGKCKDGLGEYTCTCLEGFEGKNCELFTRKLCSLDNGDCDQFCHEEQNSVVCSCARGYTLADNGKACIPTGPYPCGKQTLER
Chain of Coagulation factor X (P00742 235-488 limits assumed): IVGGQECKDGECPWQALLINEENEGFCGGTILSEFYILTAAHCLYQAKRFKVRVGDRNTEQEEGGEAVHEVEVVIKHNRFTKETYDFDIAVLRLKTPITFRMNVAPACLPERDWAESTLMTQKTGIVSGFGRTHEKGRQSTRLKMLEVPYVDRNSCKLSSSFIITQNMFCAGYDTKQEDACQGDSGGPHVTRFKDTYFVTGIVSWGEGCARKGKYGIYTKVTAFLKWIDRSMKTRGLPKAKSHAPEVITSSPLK

[5] = target: T1, Coagulation factor VII (Homo sapiens, UniProt P08709); assay: Inhibition of human coagulation factor 7a using H-(D)-Ile-Pro-Arg-pNA as substrate by spectrophotometric analysis; summary of the method: as §1
T1 sequence (P08709 whole entry): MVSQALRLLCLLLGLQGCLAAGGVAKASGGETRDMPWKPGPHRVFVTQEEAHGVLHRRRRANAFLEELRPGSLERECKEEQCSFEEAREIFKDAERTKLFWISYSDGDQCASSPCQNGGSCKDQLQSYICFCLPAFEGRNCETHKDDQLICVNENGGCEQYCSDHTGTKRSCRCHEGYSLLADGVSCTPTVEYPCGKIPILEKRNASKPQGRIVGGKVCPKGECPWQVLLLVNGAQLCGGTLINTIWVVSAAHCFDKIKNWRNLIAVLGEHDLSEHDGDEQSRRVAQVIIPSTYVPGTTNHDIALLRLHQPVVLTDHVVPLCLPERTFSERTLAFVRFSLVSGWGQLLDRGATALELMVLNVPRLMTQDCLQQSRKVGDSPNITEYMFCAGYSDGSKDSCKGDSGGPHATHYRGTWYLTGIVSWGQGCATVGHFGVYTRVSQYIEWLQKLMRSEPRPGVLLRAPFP

[6] = tested on: Oryctolagus cuniculus; assay: Antithrombotic activity in iv dosed New Zealand male rabbit AV-shunt thrombosis model assessed as inhibition of thrombus formation infused at 1 mg/kg/hr; type: functional; settings: read-out: ID50 (the source's name)
[7] = Solubility of the compound in 100 mM phosphate buffer at pH 7.4; type: physicochemical
Summary of the method: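 Solubility of the amorphous bis-HCl salt in 100 mM phosphate buffer, pH 7.4.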

Chain of Coagulation factor XI (P03951 19-387 limits assumed): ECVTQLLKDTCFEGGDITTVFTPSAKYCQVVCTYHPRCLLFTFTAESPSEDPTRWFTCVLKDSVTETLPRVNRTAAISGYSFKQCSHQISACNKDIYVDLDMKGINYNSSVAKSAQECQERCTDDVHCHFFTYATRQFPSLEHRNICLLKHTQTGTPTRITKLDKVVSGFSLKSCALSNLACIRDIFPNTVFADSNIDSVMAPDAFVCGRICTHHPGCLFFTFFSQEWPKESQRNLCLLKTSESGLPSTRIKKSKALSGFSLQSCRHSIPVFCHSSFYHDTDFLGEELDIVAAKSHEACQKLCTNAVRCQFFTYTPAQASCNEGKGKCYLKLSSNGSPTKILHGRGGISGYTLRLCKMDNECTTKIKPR
Chain of Coagulation factor XI (P03951 388-625 limits assumed): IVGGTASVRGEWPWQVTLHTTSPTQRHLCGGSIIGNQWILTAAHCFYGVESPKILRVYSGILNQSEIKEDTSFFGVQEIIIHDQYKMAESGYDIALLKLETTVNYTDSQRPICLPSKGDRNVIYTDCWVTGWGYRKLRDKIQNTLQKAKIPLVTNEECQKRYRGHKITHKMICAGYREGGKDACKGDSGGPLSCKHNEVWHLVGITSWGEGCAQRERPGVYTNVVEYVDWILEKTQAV

Row | Structure (SMILES) | Ki [1] [nM] | 2aPTT [2] [µM] | Ki [3] [nM] | Ki [4] [nM] | Ki [5] [nM] | ED50 [6] [mg/kg] | solubility [7] [µg/mL]
1 | NC[C@H]1CC[C@H](C(=O)N[C@@H](Cc2ccccc2)c2nc(-c3ccc4c(N)n[nH]c4c3)c(F)[nH]2)CC1.O=C(O)C(F)(F)F | 0.3 | 0.5 | 2 | > 8180 | 6200 | – | –
2 | N#Cc1ccc(-c2c[nH]c([C@H](Cc3ccccc3)NC(=O)[C@H]3CC[C@H](CN)CC3)n2)cc1 | 230 | – | 940 | > 8180 | > 10900 | – | –
3 | Cl.NC[C@H]1CC[C@H](C(=O)N[C@@H](Cc2ccccc2)c2nc(-c3ccc4c(N)n[nH]c4c3)c(Cl)[nH]2)CC1 | – | – | – | – | – | 0.6 | 946
4 | NC[C@H]1CC[C@H](C(=O)N[C@@H](Cc2ccccc2)c2c[nH]c(-c3ccccc3)n2)CC1 | 1640 | – | 4500 | – | – | – | –
5 | NC[C@H]1CC[C@H](C(=O)N[C@@H](Cc2ccccc2)c2nc(-c3ccc(C(N)=O)cc3)c(F)[nH]2)CC1.O=C(O)C(F)(F)F | 3 | 2 | 8 | 1370 | > 13400 | – | –
6 | CCOC(=O)Cc1ccc(-c2c[nH]c([C@H](Cc3ccccc3)NC(=O)[C@H]3CC[C@H](CN)CC3)n2)cc1 | 495 | – | 1360 | > 8180 | > 10900 | – | –
7 | NC[C@H]1CC[C@H](C(=O)N[C@@H](Cc2ccccc2)c2nc(-c3ccccc3)c[nH]2)CC1.O=C(O)C(F)(F)F | 120 | >40 | 330 | > 8180 | > 10900 | – | –
8 | NC[C@H]1CC[C@H](C(=O)N[C@@H](Cc2ccccc2)c2nc(-c3ccc(CC(N)=O)cc3)c[nH]2)CC1 (mixture of isomers) | 400 | – | 1310 | > 8180 | > 10900 | – | –
9 | N#Cc1cccc(-c2c[nH]c([C@H](Cc3ccccc3)NC(=O)[C@H]3CC[C@H](CN)CC3)n2)c1 | 1120 | – | 1170 | > 8180 | > 10900 | – | –
10 | CNC(=O)c1ccc(-c2c[nH]c([C@H](Cc3ccccc3)NC(=O)[C@H]3CC[C@H](CN)CC3)n2)cc1 | 350 | – | 220 | > 8180 | > 10900 | – | –
11 | NC[C@H]1CC[C@H](C(=O)N[C@@H](Cc2ccccc2)c2nc(-c3ccc4c(N)n[nH]c4c3)c[nH]2)CC1.O=C(O)C(F)(F)F | 3 | 2 | 50 | > 8180 | > 10900 | – | –
12 | CC(C)CC(=O)Nc1cc(-c2ccc(C(N)=O)cc2C(=O)O)cc([C@@H]2C[C@](C)(c3ccccc3)c3cc(C(=N)N)ccc3N2)c1 | 0.2 | 2 | 2 | 340 | 630 | – | –
13 | CN(C)C(=O)c1ccc(-c2c[nH]c([C@H](Cc3ccccc3)NC(=O)[C@H]3CC[C@H](CN)CC3)n2)cc1 | 2860 | – | 5270 | > 8180 | > 10900 | – | –
14 | NC[C@H]1CC[C@H](C(=O)N[C@@H](Cc2ccccc2)c2nc(-c3ccc(S(N)(=O)=O)cc3)c[nH]2)CC1 | 1340 | – | 5540 | > 8180 | > 10900 | – | –
15 | NC[C@H]1CC[C@H](C(=O)N[C@@H](Cc2ccccc2)c2nc(-c3cccc(CC(=O)O)c3)c[nH]2)CC1 | 275 | – | 920 | > 8180 | > 10900 | – | –
16 | NC[C@H]1CC[C@H](C(=O)N[C@@H](Cc2ccccc2)c2ncc(-c3ccccc3)o2)CC1 | 1440 | – | 3440 | – | – | – | –
17 | NC[C@H]1CC[C@H](C(=O)N[C@@H](Cc2ccccc2)c2nn(-c3ccccc3)c(=O)[nH]2)CC1 | 3070 | – | 4820 | – | – | – | –
18 | NC[C@H]1CC[C@H](C(=O)N[C@@H](Cc2ccccc2)c2nc(-c3ccccc3)n[nH]2)CC1 | 980 | – | 2220 | – | – | – | –
19 | NC[C@H]1CC[C@H](C(=O)N[C@@H](Cc2ccccc2)c2nc(-c3ccc(CC(=O)O)cc3)c[nH]2)CC1 | 150 | – | 765 | > 8180 | > 10900 | – | –
20 | NC[C@H]1CC[C@H](C(=O)N[C@@H](Cc2ccccc2)c2nc(-c3cccc(C(N)=O)c3)c[nH]2)CC1 | 1100 | – | 910 | > 8180 | > 10900 | – | –
21 | NC[C@H]1CC[C@H](C(=O)N[C@@H](Cc2ccccc2)c2nc(-c3ccc(C(N)=O)cc3)c(Cl)[nH]2)CC1.O=C(O)C(F)(F)F | 4 | 6 | 20 | > 9000 | > 10900 | – | –
22 | NC[C@H]1CC[C@H](C(=O)N[C@@H](Cc2ccccc2)c2nc(-c3ccc(C(=O)O)cc3)c[nH]2)CC1 (mixture of isomers) | 590 | – | 3820 | > 8180 | > 10900 | – | –
23 | NC[C@H]1CC[C@H](C(=O)N[C@@H](Cc2ccccc2)c2cc(-c3ccccc3)n[nH]2)CC1 | 6940 | – | 5020 | – | – | – | –
24 | NC[C@H]1CC[C@H](C(=O)N[C@@H](Cc2ccccc2)c2nc(-c3ccc(C(N)=O)cc3)c(Br)[nH]2)CC1.O=C(O)C(F)(F)F | 9 | 10 | 45 | > 8180 | > 10900 | – | –
25 | NC[C@H]1CC[C@H](C(=O)N[C@@H](Cc2ccccc2)c2nc(-c3cccc(CC(N)=O)c3)c[nH]2)CC1 | 545 | – | 1900 | > 8180 | > 10900 | – | –
26 | COC(=O)c1ccc(-c2c[nH]c([C@H](Cc3ccccc3)NC(=O)[C@H]3CC[C@H](CN)CC3)n2)cc1 | 800 | – | 1920 | > 8180 | > 10900 | – | –
27 | CCOC(=O)Cc1cccc(-c2c[nH]c([C@H](Cc3ccccc3)NC(=O)[C@H]3CC[C@H](CN)CC3)n2)c1 | 630 | – | 1470 | > 8180 | > 10900 | – | –
28 | NC[C@H]1CC[C@H](C(=O)N[C@@H](Cc2ccccc2)c2nc(-c3ccc(C(N)=O)cc3)c[nH]2)CC1.O=C(O)C(F)(F)F | 30 | >40 | 60 | > 9000 | > 10900 | – | –
